Data reported in ChEMBL document CHEMBL1148966, “Cytotoxic steroidal saponins from Polygonatum zanlanscianense” (J Nat Prod, 2004).
In brackets after ≈: the same amount, converted by molar mass.

Each molecule was assayed on HeLa (assay: Cytotoxicity against human HeLa cells after 72 hrs by MTT assay).
Assay type: functional, cell-based
Outline: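 HeLa cells in 96-well microplates; viability by MTT colorimetric assay, optical density read at 570 nm on a plate reader; IC50 reported in µg/mL. Cisplatin run as positive control.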

SMILES	IC50 [µg/mL]
C[C@@H]1O[C@@H](O[C@H]2[C@H](O[C@H]3CC[C@@]4(C)C(=CC[C@H]5[C@@H]6C[C@@H]7O[C@]8(CC[C@@H](CO)CO8)[C@@H](C)[C@@H]7[C@@]6(C)CC[C@@H]54)C3)O[C@H](CO)[C@@H](O[C@@H]3O[C@@H](C)[C@H](O)[C@@H](O)[C@H]3O)[C@@H]2O)[C@H](O)[C@H](O)[C@H]1O	3.62 (≈ 4.09 µM)
C[C@H]1[C@H]2[C@H](C[C@H]3[C@@H]4CC=C5C[C@@H](O[C@@H]6O[C@H](CO)[C@H](O[C@@H]7O[C@H](CO)[C@@H](O)[C@H](O)[C@H]7O)[C@H](O)[C@H]6O)CC[C@]5(C)[C@H]4CC(=O)[C@]23C)O[C@]12CC[C@@H](CO[C@@H]1O[C@H](CO)[C@@H](O)[C@H](O)[C@H]1O)CO2	5.13 (≈ 5.51 µM)
C[C@@H]1CC[C@@]2(OC1)O[C@H]1C[C@H]3[C@@H]4CC=C5C[C@@H](O[C@@H]6O[C@H](CO)[C@@H](O[C@@H]7OC[C@@H](O)[C@@H](O)[C@@H]7O)[C@H](O)[C@H]6O[C@@H]6O[C@@H](C)[C@H](O)[C@@H](O)[C@H]6O)CC[C@]5(C)[C@H]4CC[C@]3(C)[C@H]1[C@@H]2C	14.6 (≈ 17 µM)
C[C@H]1[C@H]2[C@H](C[C@H]3[C@@H]4CC=C5C[C@@H](O[C@@H]6O[C@H](CO)[C@H](O[C@@H]7O[C@H](CO)[C@@H](O)[C@H](O)[C@H]7O[C@@H]7O[C@H](CO)[C@@H](O)[C@H](O)[C@H]7O)[C@H](O)[C@H]6O)CC[C@]5(C)[C@H]4CC[C@]23C)O[C@]12CC[C@@H](CO)CO2	5.24 (≈ 5.71 µM)
CC1=CC(=O)CC(C)(C)[C@H]1CC[C@@H](C)O[C@@H]1O[C@H](CO[C@@H]2O[C@H](CO)[C@@H](O)[C@H](O)[C@H]2O)[C@@H](O)[C@H](O)[C@H]1O	20.1 (≈ 37.5 µM)
C[C@@H]1CC[C@@]2(OC1)O[C@H]1C[C@H]3[C@@H]4CC=C5C[C@@H](O[C@@H]6O[C@H](CO)[C@@H](O)[C@H](O[C@@H]7O[C@H](CO)[C@@H](O)[C@H](O)[C@H]7O)[C@H]6O[C@@H]6O[C@@H](C)[C@H](O)[C@@H](O)[C@H]6O)CC[C@]5(C)[C@H]4CC[C@]3(C)[C@H]1[C@@H]2C [GRACILLIN]	12.7 (≈ 14.4 µM)
C[C@@H]1CC[C@@]2(OC1)O[C@H]1C[C@H]3[C@@H]4CC=C5C[C@@H](O[C@@H]6O[C@H](CO)[C@@H](O)[C@H](O)[C@H]6O[C@@H]6O[C@@H](C)[C@H](O)[C@@H](O)[C@H]6O)CC[C@]5(C)[C@H]4CC[C@]3(C)[C@H]1[C@@H]2C [OPHIOPOGONIN C]	6.23 (≈ 8.62 µM)
C[C@@H]1CC[C@@]2(OC1)O[C@H]1C[C@H]3[C@@H]4CC=C5C[C@@H](O[C@@H]6O[C@H](CO)[C@@H](O[C@@H]7OC[C@@H](O)[C@@H](O[C@@H]8O[C@@H](C)[C@H](O[C@@H]9O[C@@H](C)[C@H](O)[C@@H](O)[C@H]9O)[C@@H](O)[C@H]8O)[C@@H]7O)[C@H](O)[C@H]6O[C@@H]6O[C@@H](C)[C@H](O)[C@@H](O)[C@H]6O)CC[C@]5(C)[C@H]4CC[C@]3(C)[C@H]1[C@@H]2C [PARISSAPONIN PB]	3.14 (≈ 2.74 µM)
C[C@H]1O[C@@H](O[C@H]2CC[C@@]3(C)C(=CC[C@H]4[C@@H]5C[C@@H]6O[C@]7(CC[C@@H](CO[C@@H]8O[C@H](CO)[C@@H](O)[C@H](O)[C@H]8O)CO7)[C@@H](C)[C@@H]6[C@@]5(C)C(=O)C[C@@H]43)C2)[C@H](O)[C@@H](O)[C@H]1O[C@@H]1O[C@H](CO)[C@@H](O)[C@H](O)[C@H]1O [POLYGONATOSIDE A]	5.06 (≈ 5.53 µM)
C[C@H]1O[C@@H](O[C@H]2CC[C@@]3(C)C(=CC[C@H]4[C@@H]5C[C@@H]6O[C@@]7(OC[C@H](CO)C[C@@H]7O)[C@@H](C)[C@@H]6[C@@]5(C)C(=O)C[C@@H]43)C2)[C@H](O)[C@@H](O)[C@H]1O[C@@H]1O[C@H](CO)[C@@H](O)[C@H](O)[C@H]1O [POLYGONATOSIDE C]	7.45 (≈ 9.69 µM)
C[C@@H]1O[C@@H](O[C@H]2[C@H](O)[C@@H](O)[C@H](O[C@H]3CC[C@@]4(C)C(=CC[C@H]5[C@@H]6C[C@@H]7O[C@]8(CC[C@@H](CO[C@@H]9O[C@H](CO)[C@@H](O)[C@H](O)[C@H]9O)CO8)[C@@H](C)[C@@H]7[C@@]6(C)CC[C@@H]54)C3)O[C@@H]2CO)[C@H](O)[C@H](O)[C@H]1O [POLYGONATOSIDE D]	5.83 (≈ 6.47 µM)
